Assay results taken from ChEMBL document CHEMBL4819105, “Synthesis and activity of N-(5-hydroxy-3,4,6-trimethylpyridin-2-yl)acetamide analogues as anticolitis agents via dual inhibition of TNF-α- and IL-6-induced cell adhesions” (2021).
Calls of active or inactive are those of the source. The rule behind the calls is not given here.

Columns and labels:
[1] = Inhibition of TNF-alpha-induced cell adhesion in human U937 cells assessed as reduction in cell adhesion to HT-29 cells at 1 uM relative to control; assay type: functional; conditions: U-937
[2] = Inhibition of IL-6-induced cell adhesion in human U937 cells assessed as reduction in cell adhesion to HT-29 cells at 1 uM relative to control; assay type: functional; conditions: U-937
Rattus norvegicus [3] = test: Anti-colitis activity against TNBS-induced rat model of colitis assessed as decrease in adhesion at 1 mg/kg, po administered for 5 days and measured on day 5; assay type: functional, organism-based; conditions: time 5.0 day
Outline: (§1)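 Rat colitis induced by rectal TNBS. Test agents given orally once daily for 5 days. Read-outs are body weight, colon appearance (congestion, adhesion), and colon tissue weight/length. MPO in colon tissue was measured with an MPO assay kit. Groups were compared against mock control and vehicle-treated TNBS animals, with P < 0.05 taken as significant.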

Rattus norvegicus [4] = test: Anti-colitis activity against TNBS-induced rat model of colitis assessed as increase in body weight at 1 mg/kg, po administered for 5 days and measured on day 5; conditions: time 5.0 day
Rattus norvegicus [5] = test: Anti-colitis activity against TNBS-induced rat model of colitis assessed as decrease in MPO level in colon at 1 mg/kg, po administered for 5 days and measured on day 5; assay type: functional, organism-based; conditions: time 5.0 day; outline: as §1
Rattus norvegicus [6] = test: Anti-colitis activity against TNBS-induced rat model of colitis assessed as decrease in congestion at 1 mg/kg, po administered for 5 days and measured on day 5; assay type: functional, organism-based; conditions: time 5.0 day; outline: as §1
Rattus norvegicus [7] = test: Anti-colitis activity against TNBS-induced rat model of colitis assessed as increase in body weight at 1 mg/kg, po administered for 5 days and measured on day 5; assay type: functional, organism-based; conditions: time 5.0 day; outline: as §1
Rattus norvegicus [8] = test: Anti-colitis activity against TNBS-induced rat model of colitis assessed as increase in colon weight at 1 mg/kg, po administered for 5 days and measured on day 5; assay type: functional, organism-based; conditions: time 5.0 day; outline: as §1
Rattus norvegicus [9] = test: Anti-colitis activity against TNBS-induced rat model of colitis assessed as increase in body weight at 300 mg/kg, po administered for 5 days and measured on day 5; assay type: functional, organism-based; conditions: time 5.0 day; outline: as §1
Rattus norvegicus [10] = test: Anti-colitis activity against TNBS-induced rat model of colitis assessed as decrease in MPO level in colon at 300 mg/kg, po administered for 5 days and measured on day 5; assay type: functional, organism-based; conditions: time 5.0 day; outline: as §1
Rattus norvegicus [11] = test: Anti-colitis activity against TNBS-induced rat model of colitis assessed as decrease in adhesion at 300 mg/kg, po administered for 5 days and measured on day 5; assay type: functional, organism-based; conditions: time 5.0 day; outline: as §1
Rattus norvegicus [12] = test: Anti-colitis activity against TNBS-induced rat model of colitis assessed as increase in colon weight at 300 mg/kg, po administered for 5 days and measured on day 5; assay type: functional, organism-based; conditions: time 5.0 day; outline: as §1
Rattus norvegicus [13] = test: Anti-colitis activity against TNBS-induced rat model of colitis assessed as increase in colon length at 300 mg/kg, po administered for 5 days and measured on day 5; assay type: functional, organism-based; conditions: time 5.0 day; outline: as §1
Rattus norvegicus [14] = test: Anti-colitis activity against TNBS-induced rat model of colitis assessed as decrease in congestion at 300 mg/kg, po administered for 5 days and measured on day 5; assay type: functional, organism-based; conditions: time 5.0 day; outline: as §1
Rattus norvegicus [15] = test: Anti-colitis activity against TNBS-induced rat model of colitis assessed as decrease in adhesion at 1 to 10 mg/kg, po administered for 5 days and measured on day 5; assay type: functional, organism-based; conditions: dose 1-10 mg/kg, time 5.0 day; outline: as §1
Rattus norvegicus [16] = test: Anti-colitis activity against TNBS-induced rat model of colitis assessed as increase in colon weight at 1 to 10 mg/kg, po administered for 5 days and measured on day 5; assay type: functional, organism-based; conditions: dose 1-10 mg/kg, time 5.0 day; outline: as §1
Rattus norvegicus [17] = test: Anti-colitis activity against TNBS-induced rat model of colitis assessed as increase in colon length at 1 to 10 mg/kg, po administered for 5 days and measured on day 5; assay type: functional, organism-based; conditions: dose 1-10 mg/kg, time 5.0 day; outline: as §1
Rattus norvegicus [18] = test: Anti-colitis activity against TNBS-induced rat model of colitis assessed as increase in body weight administered po for 5 days and measured on day 5; assay type: functional, organism-based; conditions: dose 1-10 mg/kg, time 5.0 day; outline: as §1
Rattus norvegicus [19] = test: Anti-colitis activity against TNBS-induced rat model of colitis assessed as decrease in congestion at 1 to 10 mg/kg, po administered for 5 days and measured on day 5; assay type: functional, organism-based; conditions: dose 1-10 mg/kg, time 5.0 day; outline: as §1
Rattus norvegicus [20] = test: Anti-colitis activity against TNBS-induced rat model of colitis assessed as decrease in MPO level in colon at 1 to 10 mg/kg, po administered for 5 days and measured on day 5; assay type: functional, organism-based; conditions: dose 1-10 mg/kg, time 5.0 day; outline: as §1
[21] = Inhibition of IL-6-induced cell adhesion in human U937 cells assessed as reduction in cell adhesion to HT-29 cells at 1000 uM relative to control; assay type: functional; conditions: U-937
[22] = Inhibition of TNF-alpha-induced cell adhesion in human U937 cells assessed as reduction in cell adhesion to HT-29 cells at 1000 uM relative to control; assay type: functional; conditions: U-937

| Structure (SMILES) | inhibition at 1 µM [1] | inhibition at 1 µM [2] | also measured |
| --- | --- | --- | --- |
| Cc1nc(NC(=O)CCc2ccccc2F)c(C)c(C)c1O | 13.9% | 18% | – |
| Cc1nc(NC(=O)CCc2ccccc2)c(C)c(C)c1O | – | 69.6% | Activity (Rattus norvegicus [3]): Active; Activity (Rattus norvegicus [4]): Active; Activity (Rattus norvegicus [5]): Active; Activity (Rattus norvegicus [6]): Active; Activity (Rattus norvegicus [7]): Active; Activity (Rattus norvegicus [8]): Active |
| Cc1nc(NC(=O)C(C)(C)C)c(C)c(C)c1O | – | 21.1% | – |
| Cc1nc(NC(=O)C2CCCCC2)c(C)c(C)c1O | – | 56.7% | – |
| Cc1nc(NC(=O)COc2ccccc2)c(C)c(C)c1O | 10.8% | 11.4% | – |
| Cc1nc(NC(=O)CC(C)CC(C)(C)C)c(C)c(C)c1O (stereo not drawn) | – | 46.3% | – |
| C=CCC(=O)Nc1nc(C)c(O)c(C)c1C | 31.9% | 21.3% | – |
| CCCC(=O)Nc1nc(C)c(O)c(C)c1C | 10% | 17.5% | – |
| Cc1nc(NC(=O)CCc2ccccc2Br)c(C)c(C)c1O | 35.3% | 22% | – |
| O=C(O)c1cc(/N=N/c2ccc(S(=O)(=O)Nc3ccccn3)cc2)ccc1O | – | – | Activity (Rattus norvegicus [9]): Active; Activity (Rattus norvegicus [10]): Active; Activity (Rattus norvegicus [11]): Active; Activity (Rattus norvegicus [12]): Active; Activity (Rattus norvegicus [13]): Active; Activity (Rattus norvegicus [14]): Active |
| Cc1nc(NC(=O)CCc2ccc(Cl)cc2Cl)c(C)c(C)c1O | 41.5% | 35.9% | – |
| CC(=O)Nc1nc(C)c(O)c(C)c1C | 56% | 47.2% | Activity (Rattus norvegicus [15]): Active; Activity (Rattus norvegicus [16]): Active; Activity (Rattus norvegicus [17]): Active; Activity (Rattus norvegicus [18]): Dose-Dependent Effect; Activity (Rattus norvegicus [19]): Active; Activity (Rattus norvegicus [20]): Active |
| Cc1nc(NC(=O)Cc2cccc(Br)c2)c(C)c(C)c1O | 6.2% | 9.2% | – |
| Cc1nc(NC(=O)CCc2ccc(Cl)cc2)c(C)c(C)c1O | 30.6% | 20.8% | – |
| Cc1nc(NC(=O)C(Cl)Cl)c(C)c(C)c1O | – | 52.7% | – |
| Cc1nc(NC(=O)C(Cl)c2ccccc2)c(C)c(C)c1O (stereo not drawn) | 36.6% | 22.5% | – |
| Cc1nc(NC(=O)CCCCl)c(C)c(C)c1O | – | 17.8% | – |
| Cc1nc(NC(=O)CC(C)C)c(C)c(C)c1O | 52.3% | 48% | – |
| Cc1ccccc1CCC(=O)Nc1nc(C)c(O)c(C)c1C | 20.2% | 12.9% | – |
| Cc1nc(NC(=O)/C=C/c2ccccc2)c(C)c(C)c1O | 25.2% | 14.2% | – |
| CCCCCCCC(=O)Nc1nc(C)c(O)c(C)c1C | 61.5% | 54.8% | – |
| Cc1nc(NC(=O)Cc2ccc(F)cc2)c(C)c(C)c1O | 7.2% | 18.1% | – |
| Cc1nc(NC(=O)C2CCCC2)c(C)c(C)c1O | – | 34.8% | – |
| CC(=O)OCC(=O)Nc1nc(C)c(O)c(C)c1C | 6.8% | 9.7% | – |
| Cc1nc(NC(=O)Cc2ccccc2)c(C)c(C)c1O | 56.6% | 50.2% | – |
| Nc1ccc(O)c(C(=O)O)c1 [MESALAMINE] | – | – | inhibition at 1000 µM [21]: 1.7%; inhibition at 1000 µM [22]: 9.9% |
| Cc1nc(NC(=O)C(C)C)c(C)c(C)c1O | 64.2% | 53.9% | – |
| C[C@@H]1CCN(C(=O)CC#N)C[C@@H]1N(C)c1ncnc2[nH]ccc12 [TOFACITINIB] | 49.1% | 58.6% | – |
| CCCCCCCCCCCCCCCC(=O)Nc1nc(C)c(O)c(C)c1C | 31.7% | 17.4% | – |
| CCCCCCCCCCCC(=O)Nc1nc(C)c(O)c(C)c1C | – | 44.3% | – |
